Measured values from ChEMBL document CHEMBL1123363, “(5-Amino-1,3-dimethyl-1H-pyrazol-4-yl)(2-fluorophenyl)methanones . A series of novel potential antipsychotic agents” (J Med Chem, 1986).

Columns and labels:
[1] = species on record: Rattus norvegicus; assay: Effective dose required for inhibition of conditional avoidance in rats; format: functional
Method in brief: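 Fasted male Wistar rats (150–250 g) were trained to jump to a platform at a buzzer to avoid grid shock (1.1 mA/s). After oral dosing they were tested every 20 min for 6 h over 19 trials, 10 rats per dose, each rat used once. Peak effect was the mean of the four consecutive trials with the largest effect, computed from response latency. ED50 read graphically from at least three doses.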

[2] = target: T1, Adrenergic receptor alpha-2 (Rattus norvegicus, UniProt P22086+P19328+P22909); assay: Binding affinity against alpha-2 adrenergic receptor in rat brain using [3H]- clonidine
T1 sequence (P22086 whole entry): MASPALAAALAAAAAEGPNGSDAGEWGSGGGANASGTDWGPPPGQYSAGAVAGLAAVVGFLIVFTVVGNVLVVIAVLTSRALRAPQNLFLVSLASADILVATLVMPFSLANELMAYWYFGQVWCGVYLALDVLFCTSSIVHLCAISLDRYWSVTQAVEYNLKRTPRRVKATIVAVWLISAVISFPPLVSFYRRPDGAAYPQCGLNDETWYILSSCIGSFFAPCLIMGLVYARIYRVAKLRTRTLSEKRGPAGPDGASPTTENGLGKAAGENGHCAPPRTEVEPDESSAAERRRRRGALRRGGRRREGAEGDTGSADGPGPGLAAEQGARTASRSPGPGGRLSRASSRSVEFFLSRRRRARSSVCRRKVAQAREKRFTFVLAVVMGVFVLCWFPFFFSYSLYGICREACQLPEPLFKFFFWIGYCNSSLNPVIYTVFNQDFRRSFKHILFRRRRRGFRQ
T1 sequence (P19328 whole entry): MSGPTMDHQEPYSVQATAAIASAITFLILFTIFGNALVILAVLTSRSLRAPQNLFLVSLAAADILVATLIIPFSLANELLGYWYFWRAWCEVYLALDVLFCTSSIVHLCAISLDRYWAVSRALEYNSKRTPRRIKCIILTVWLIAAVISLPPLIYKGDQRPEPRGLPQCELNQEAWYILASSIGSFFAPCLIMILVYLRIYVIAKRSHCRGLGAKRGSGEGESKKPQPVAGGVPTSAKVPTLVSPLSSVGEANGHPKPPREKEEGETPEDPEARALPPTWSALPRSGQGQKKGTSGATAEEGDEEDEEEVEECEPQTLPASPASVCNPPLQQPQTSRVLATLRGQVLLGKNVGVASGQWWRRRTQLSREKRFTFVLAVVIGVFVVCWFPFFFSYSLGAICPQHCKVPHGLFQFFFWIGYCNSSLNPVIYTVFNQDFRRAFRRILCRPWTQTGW
T1 sequence (P22909 whole entry): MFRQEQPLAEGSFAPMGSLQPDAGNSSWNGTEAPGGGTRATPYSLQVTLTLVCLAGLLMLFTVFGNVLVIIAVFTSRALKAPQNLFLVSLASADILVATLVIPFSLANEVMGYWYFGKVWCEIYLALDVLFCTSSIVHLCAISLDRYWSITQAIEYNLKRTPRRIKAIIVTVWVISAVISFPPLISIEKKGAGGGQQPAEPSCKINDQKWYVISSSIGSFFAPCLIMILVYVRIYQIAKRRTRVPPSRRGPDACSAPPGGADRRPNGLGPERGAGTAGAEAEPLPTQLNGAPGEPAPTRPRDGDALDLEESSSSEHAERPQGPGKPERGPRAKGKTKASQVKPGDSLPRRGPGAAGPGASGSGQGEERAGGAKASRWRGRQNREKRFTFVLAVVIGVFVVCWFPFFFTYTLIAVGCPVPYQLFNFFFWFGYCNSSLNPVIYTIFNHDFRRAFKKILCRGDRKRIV

[3] = target: GABA-A receptor; anion channel; assay: Displacement of [3H]GABA from rat brain Gamma-aminobutyric acid receptor
Method in brief: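 GABA binding in membranes of rat whole brain minus cerebellum and brain stem (male Long-Evans, 150–250 g), using [3H]-GABA at 25 nM final. GABA at 1 mM final was the reference. IC50 from four or five concentrations by nonlinear curve fitting.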

[4] = target: Dopamine receptor; assay: Binding affinity for dopamine receptor in rat striatal membrane using [3H]haloperidol as radioligand; format: cell membranes, Striatum
Method in brief: (§1)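 Nonspecific binding defined with (+)-butaclamol at 0.1 μM final. IC50 fitted by nonlinear curve fit from four or five concentrations in triplicate.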

[5] = test system: Rattus norvegicus; assay: Compound was tested for serum prolactin assay method in rats at 100 mg/kg dose after peroral administration; format: functional; conditions: route oral
Method in brief: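 Seven-week-old male Sprague–Dawley rats, five per group, were dosed orally and killed by decapitation 1 h later. Serum prolactin from trunk blood was measured by radioimmunoassay with [125I]-PRL and expressed as % of control (mean ± SEM).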

[6] = Extrapyramidal side effect test in cebus monkey; format: functional; conditions: read-out: MED
Method in brief: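 Groups of three to six were then dosed by gavage and observed hourly for 6–8 h for dystonia or dyskinesia. Any unequivocal sign counted as a positive response. Minimal effective dose was determined in at least three animals.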

[7] = Inhibition of sidman avoidance in squirrel monkeys after peroral administration; format: functional; conditions: po
Method in brief: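 Mature squirrel monkeys, trained on a modified Sidman avoidance lever schedule, were dosed orally and tested in 6-h sessions. Inhibition was expressed as % of each animal's own nondrug responding. At least three doses were given to four animals, with sessions at least 1 week apart. ED50 from nonlinear regression.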

[8] = target: Dopamine receptor; assay: Binding affinity against dopamine receptor using [3H]- haloperidol in rat brain; format: tissue-based; method in brief: as §1
[9] = species on record: Rattus norvegicus; assay: Compound was tested for adenylate cyclase activity in rat corpus striatum; format: functional
Method in brief: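 Rat corpus striatum homogenates from male Long–Evans rats (200–300 g) were incubated with dopamine held at 20 μM while test compound concentration was varied. Cyclic AMP formed was measured by radioimmunoassay, with assays run in triplicate.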

[10] = test system: Rattus norvegicus; assay: Compound was tested for its antagonized affect on the accumulation of the brain dopamine induced by butyrolactone (GBL) at 25 mg/kg after intraperitoneal administration; format: functional; set-up: scale not given: the % may be the effect or the level left
Method in brief: (§2)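 Rats received test compound ip 30 min before γ-butyrolactone (750 mg/kg ip) and were killed 1 h after GBL. Dopamine in brain minus brain stem and cerebellum (four to six rats) was measured spectrofluorometrically and expressed as % of the GBL-treated group.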

[11] = test system: Mus musculus; assay: Inhibition of apomorphine-induced climbing in mice after intraperitoneal administration; format: functional; conditions: ip
Method in brief: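 Male Swiss–Webster mice (25–35 g), ten per dose, were acclimated 30 min in cylindrical cages and then dosed ip. One hour later they received apomorphine 3 mg/kg sc. Climbing was scored in 30-s tests every 5 min for 30 min, starting 15 min after apomorphine. ED50 from at least three doses by nonlinear regression.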

[12] = target: Dopamine receptor; assay: Binding affinity against dopamine receptor in rat striatal membrane using [3H]haloperidol; format: cell membranes, Striatum; method in brief: as §1
[13] = target: Dopamine receptor (Rattus norvegicus) (UniProt P25115+P19020+P30729+P18901+P61169); assay: Compound was tested for its effect on Dopamine turnover in rat at dose of 10+/-250 mg/kg; format: functional, organism-based; conditions: in the assay text read “64+/-250 mg/kg” for “10+/-250 mg/kg”
Method in brief: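 Male Long-Evans rats were given vehicle or agent ip 30 min before α-methyl-p-tyrosine (250 mg/kg) and killed 4 h after it. Brain NE and DA were isolated on Sephadex G-10 and measured spectrofluorometrically. Values are percent of vehicle-treated, with at least five determinations per value.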

[14] = test system: Rattus norvegicus; assay: Antagonized affect on the accumulation of the brain dopamine induced by butyrolactone (GBL) at 25 mg/kg after intraperitoneal administration; format: functional; set-up: scale not given: the % may be the effect or the level left; method in brief: as §2

| SMILES | ED50 [1] [mg/kg] | IC50 [2] [µM] | IC50 [3] [µM] | IC50 [4] [µM] | Control [5] [%] | minimal effective dose [6] [mg/kg] | ED50 [7] [mg/kg] | IC50 [8] [µM] | IC50 [9] [µM] | Control [10] [%] | ED50 [11] [mg/kg] | IC50 [12] [µM] | Control [13] [%] | Control [14] [%] |
| --- | --- | --- | --- | --- | --- | --- | --- | --- | --- | --- | --- | --- | --- | --- |
| Cc1nn(C)c(N)c1C(=O)c1ccccc1F | 18 | > 10 | > 10 | > 10 |  |  |  |  |  |  |  |  |  |  |
| CCN(CC)CC(=O)Nc1c(C(=O)c2ccccc2F)c(C)nn1C |  |  |  |  | 21.8 | > 100 | 15.6 | > 10 | > 10 | 85.5 | > 100 |  |  |  |
| Cc1nn(C)c(NC(=O)CNCCCN2CCCCC2C)c1C(=O)c1ccccc1F (configuration not stated) |  | > 10 | > 10 | > 10 | 51 | > 200 | 12.7 |  | > 10 |  | > 100 | > 10 | 45.6 | 91.2 |
